In all, about 65,000 compounds went through this assay and about 1,200 (1.8%) were called active.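 Rule for the calls: active = activation above the mean activation of all tested compounds plus 3 SD (cut at about 50% in these data); inactive = the rest.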 The full list was thinned out, with actives kept by preference.
Target: Steroidogenic factor 1 (Homo sapiens) (UniProt Q13285)
Experiment: activators of human SF-1, primary screen, cell-based, CHO-K1, Gal4-SF-1 LBD, luciferase luminescence (AID 522)
Settings: CHO-K1 Gal4-SF-1 LBD luciferase reporter; at 10 µM; active compounds read high; % increase over DMSO SF-1-specific signal
Outline: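 Assay system: CHO-K1 cells co-transfected with Gal4 DBD–human SF-1 LBD, 5xGal4 luciferase reporter / Input: 4,000 cells per well / Incubation: 20 h compound exposure at 37 °C after 1 h cell settling / Detection: SteadyLite luciferase luminescence / Control set: DMSO negative control and −SF1 background wells / Replication: one test per compound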

Chain of Steroidogenic factor 1 (Homo sapiens) (Q13285 whole entry, looked up, the tested form may be a part): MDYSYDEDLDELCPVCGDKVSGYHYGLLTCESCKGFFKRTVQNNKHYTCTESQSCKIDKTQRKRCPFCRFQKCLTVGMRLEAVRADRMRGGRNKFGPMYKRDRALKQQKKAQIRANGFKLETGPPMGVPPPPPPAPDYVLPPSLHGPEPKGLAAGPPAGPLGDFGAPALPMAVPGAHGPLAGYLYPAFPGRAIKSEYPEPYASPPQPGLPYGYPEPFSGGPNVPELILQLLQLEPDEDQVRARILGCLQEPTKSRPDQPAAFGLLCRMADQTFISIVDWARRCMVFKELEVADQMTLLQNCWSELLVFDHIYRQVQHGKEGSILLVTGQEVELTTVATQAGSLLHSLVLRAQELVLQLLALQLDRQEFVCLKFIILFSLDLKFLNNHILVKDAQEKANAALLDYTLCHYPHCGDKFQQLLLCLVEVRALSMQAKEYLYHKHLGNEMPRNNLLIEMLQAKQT

activation, active:
Cc1cccc(-c2noc(-c3ccc(F)cc3)n2)c1 77.6%
CC(=O)c1cc(C#N)c(SCC(=O)C(C)(C)C)nc1C 57.1%
Cn1c(=NC(=O)c2ccco2)sc2cccc(F)c21 91.8%
COC(=O)c1ccc(NC(=O)c2ccco2)cc1 85.3%
COc1ccc(-c2cc(C(=O)NC(C(=O)O)C(C)C)c(C)o2)cc1OC (centres undefined) 56.5%
CN(c1ccc(C(=O)NCCC2=CCCCC2)cc1)S(C)(=O)=O 55.4%
CCc1nc(Nc2ccc3nccnc3c2)c2oc3ccccc3c2n1 50.3%
Clc1ccc(Cc2nnc(-c3cccs3)o2)cc1 59.5%
Cc1ccc(OCC(=O)Nc2ccc(-c3nnc(-c4ccco4)o3)cc2)cc1 65.5%
Cc1ccc(C(=O)Nc2nnc(-c3cccs3)s2)cc1C 80.9%
CC(C)(C)c1ccc(C(=O)CSc2ncn[nH]2)cc1 57.1%
CCC(=O)Oc1cccc(C(=O)Nc2ccc(-c3nnc(-c4ccco4)o3)cc2)c1 79.8%
O=C(Cc1ccccc1)n1nc(-c2ccccc2)nc1NCc1ccco1 50.5%
CCN1C(=O)/C(=C2\SC(N3CCCCC3)=NC2=O)c2ccccc21 53.9%

activation, inactive:
COc1ccc(N(C(=O)c2cccnc2)S(=O)(=O)c2ccc3c(c2)n(C)c(=O)n3C)cc1 -24.3%
CC(=NCC1CCCO1)c1c(O)[nH]c(=O)[nH]c1=O (centres undefined) 12.9%
O=C(O)CCC(=O)N(Cc1ccco1)c1nc(-c2ccccc2)cs1 9.9%
CCOC(=O)C1CCN(C(=O)CC2C(=O)N(Cc3ccccc3)C(C)c3nc4ccccc4n32)CC1 (centres undefined) 14.5%
Cc1cc(C)nc(N2CCN(c3ncnc4c3oc3ccccc34)CC2)n1 -8.8%
COc1ccccc1Nc1ncc(C(C)=O)c(C)n1 34%
COCCCNC(=O)Cn1cc(C(=O)C2CC2)c2ccccc21 1.7%
Cc1ccc(C(=O)Nc2nnc(-c3ccncc3)s2)o1 21.8%
O=C(Nc1cccnc1)c1ccc2c(c1)OCO2 13.2%
Cc1ccc(S(=O)(=O)Nc2ccc3ncccc3c2)cc1 -16.8%
C=CCn1c(C)cc(C(=O)CN2C(=O)c3ccccc3C2=O)c1C 27.3%
O=C(Nc1ccc(Oc2ccccc2)cc1)c1ccco1 44%
COc1ccccc1OCCC(=O)OCC(=O)NC(=O)NC(C)(C)C 8.8%
CCOC(=O)c1cc(NC(=O)c2cccnc2)cc(C(=O)OCC)c1 -4.7%
COc1cc(NS(=O)(=O)c2ccccc2)ccc1-n1nc(C)cc1C -10.6%
O=C1C(=O)N(CCN2CCOCC2)C(c2ccccn2)/C1=C(/O)c1ccc(Cl)cc1 (centres undefined) -1.6%
CCN1C(=O)/C(=C\N2CCN(c3ccccc3)CC2)SC1=S -22.3%
COc1ccc(NC(=O)C2CCCN(S(=O)(=O)c3cccc4cccnc34)C2)cc1 (centres undefined) 5.1%
CN(C)Cc1c(C#N)c2ccccc2n1C -11.9%
Cn1c(CC(=O)Nc2ccccc2)nnc1SCC(=O)c1ccccc1 4.4%
Fc1ccc2nc(N3CCCCC3)sc2c1 43.3%
O=C(NCc1ccccn1)c1cc2ccccc2oc1=O 12.4%
c1ccc(-c2nnc3n2NC(c2ccc4c(c2)OCO4)S3)cc1 (centres undefined) -14.9%
COc1ccc(OCC(=O)N2CCN(C(=O)COc3ccccc3)CC2)cc1 -5.8%
Cc1ccc(S(=O)(=O)NCc2cn3ccsc3n2)c(C)c1 -0.8%
COc1cccc(N(CC(=O)Nc2cccc(N(C)S(C)(=O)=O)c2)S(C)(=O)=O)c1 1.3%
CC(C)Cn1c(CCC(=O)O)ccc1-c1cccs1 2.5%
CCn1c(SCC(=O)Nc2nc3ccc(OC)cc3s2)nnc1-c1ccoc1C 13.2%
COc1ccc(CCNC(=O)CSc2nc(C)nc3c2oc2ccccc23)cc1OC 27.4%
O=C(OCC(=O)N1CCCC1)c1ccco1 14.1%
CCOC(=O)C1CCCN(C(=O)c2ccc(CS(=O)(=O)c3ccc(Br)cc3)o2)C1 (centres undefined) 19.7%
CCOc1ccc2cc(C#N)c(SCC(=O)OC)nc2c1 26.5%
Cc1cccc(NC(=O)COc2ccccc2C)n1 -19.2%
CC(Cc1cccs1)NC(=O)NC1CCCCC1 (centres undefined) 41.1%
CCOC(=O)C1CCc2nc3ccccc3c(=O)n21 (centres undefined) 2.2%
O=c1cc(Cn2nnc(-c3ccc(Cl)cc3)n2)nc2sccn12 -5.8%
O=C(O)C1CCCCC1C(=O)Nc1ccc(Cl)cc1 (centres undefined) -2.8%
COc1ccccc1N1CCN(C(=O)Cn2nnc(-c3cccs3)n2)CC1 5%
Cc1ccc(Cn2c(NC(=O)c3ccco3)nc3ccccc32)cc1 -1.8%
CCCCOC(=O)NCN1C(=O)C2C3C=CC(C3)C2C1=O (centres undefined) -13.3%
Cc1cc(NC(=O)c2cnn3cccnc23)n(-c2ccccc2)n1 2.1%
CN(CCc1ccccn1)S(=O)(=O)c1ccc2c3c(cccc13)C(=O)N2 14.4%
COCCOC(=O)C1=C(C)Nc2nc(C)nn2C1c1ccccc1 (centres undefined) 4.8%
N#C/C(=C1\CCCN1)c1nc(-c2ccccc2)cs1 30%
COc1ccc(CC(=O)Nc2ccc(-c3nnc(-c4ccccc4)o3)cc2)cc1 -59.5%
O=C(COc1cccc(-n2cnnn2)c1)NCCC1=CCCCC1 -3.3%
COc1cc2cc(CN(CCN3CCCC3)C(=O)Nc3ccccc3Cl)c(=O)[nH]c2cc1OC -8.6%
CS(=O)(=O)c1ccc2nc(NC(=O)CN3CCCCCC3)sc2c1 -3.6%
CC(C)NS(=O)(=O)c1ccc(NC(=O)c2cccnc2)cc1 33.9%
O=C(c1cc(-c2cccs2)on1)N1CCCCC1 41.3%
CN1CCN(CC(=O)Nc2sc3c(c2C#N)CCC(C(C)(C)C)C3)CC1 (centres undefined) 17.2%
COc1cc(-c2nc(-c3ccncc3)no2)cc(OC)c1OC -2.5%
Cc1cc(C(F)(F)F)c(C#N)c(SCC(=O)NC2CC2)n1 -6.7%
CS(=O)(=O)c1ccc2nc(NC(=O)C3C4C=CC(C4)C3C(=O)O)sc2c1 (centres undefined) 8.1%
Cc1ccccc1N1C(=O)C2ON(c3ccccc3)C(c3ccncc3)C2C1=O (centres undefined) 5.4%
Cc1cc(C)nc(NC(=O)Nc2ccccc2C(F)(F)F)n1 14.8%
c1ccc(Nc2nc(-c3ccncc3)cs2)nc1 36.9%
Cc1cc(C)cc(N(CC(=O)NCC2CCCO2)S(=O)(=O)c2c(C)noc2C)c1 (centres undefined) -8.7%
COc1ccc(N2CCN(C(=O)CSc3nnc4ncccn34)CC2)cc1 -2.5%
c1c2c(cc3sc(N4CCCCC4)nc13)OCCO2 -71.4%
